Assay results reported in ChEMBL document CHEMBL2093137, “WHO-TDR NTD Screening”.
≈ marks a conversion by molar mass, not a printed value.

Legend:
[1] = WHO-TDR: Cytotoxicity; assay type: toxicity, cell-based; details: human, MRC5 cells
[2] = tested on: Plasmodium falciparum K1; assay: WHO-TDR: Malaria; assay type: functional, organism-based, Homo sapiens; details: Erythrocyte
Outline: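 Following previously published standard procedures, with a reference drug serving as positive control, compounds were tested on the Plasmodium falciparum K1 strain inside human red blood cells. The 10,000-compound diverse set came from Life Chemicals after filtering for drug-likeness and reactive groups. Potency against the parasite appears as IC50.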

[3] = tested on: Trypanosoma cruzi; assay: WHO-TDR: Chagas disease; assay type: functional, organism-based, Homo sapiens; details: MRC5
Outline: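 Intracellular amastigotes of the Trypanosoma cruzi Tulahuen CL2 beta-galactosidase strain, grown in MRC-5SV2 human lung fibroblast host cells, were tested in a whole-organism screen. The compounds came from a 10,000-member diverse Life Chemicals library that had been filtered for drug-likeness and reactive groups. Previously published standard procedures were followed, with a reference drug as positive control, and potency is reported as IC50.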

[4] = tested on: Trypanosoma brucei brucei; assay: WHO-TDR: Human African Trypanosomiasis (HAT); assay type: functional, organism-based; details: Squib-427
Outline: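 Bloodstream forms of the Trypanosoma brucei Squib 427 strain were tested in a whole-organism screen with a diverse library from Life Chemicals of 10,000 compounds. Before screening, the library was filtered for drug-likeness and for reactive groups. The assay used previously published standard procedures and included reference drugs as positive controls. Potency against the parasite is expressed as IC50.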

[5] = tested on: Leishmania infantum; assay: WHO-TDR: Leishmaniasis; assay type: functional, organism-based, Mus musculus; details: Macrophage
Outline: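 Following previously published standard procedures, a whole-organism screen was run on Leishmania infantum MHOM/MA(BE)/67 amastigotes within murine peritoneal macrophages, with a reference drug as positive control. The 10,000 compounds tested formed a diverse Life Chemicals library filtered for drug-likeness and reactive groups. Potency against the parasite is reported as IC50.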

[6] = tested on: Schistosoma mansoni; assay: (§1) WHO-TDR: Schistosomiasis; assay type: functional; set-up: concentration or dose not given beside the values
Outline: (§2)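 Values are reported as percent inhibition and IC50. They come from a whole-organism screen of a 10,000-compound diverse Life Chemicals library against larval and/or adult worms of Schistosoma mansoni, Puerto Rican strain. The library had been filtered for drug-likeness and reactive groups.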

[7] = tested on: Schistosoma mansoni; assay: as §1; assay type: functional, organism-based; outline: as §2
[8] = tested on: Onchocerca lienalis; assay: (§3) WHO-TDR: Onchocerciasis; assay type: functional; set-up: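 at 12.5 µM on microfilariae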
Outline: (§4)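 Values are reported as percent inhibition and as IC50. They come from a whole-organism screen of a 10,000-compound diverse Life Chemicals library against microfilariae of Onchocerca ochengi or Onchocerca lienalis. The screen followed previously published standard procedures, with reference drugs as positive controls.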

[9] = tested on: Brugia malayi; assay: (§5) WHO-TDR: Lymphatic Filariasis; assay type: functional; set-up: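 tested at 10 µM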
Outline: (§6)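 Values are percent inhibition and IC50 from a whole-organism screen against Brugia malayi microfilariae. The compounds, 10,000 in all, came from a diverse Life Chemicals library filtered for drug-likeness and reactive groups.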

[10] = tested on: Brugia malayi; assay: as §5; assay type: functional, organism-based; outline: as §6
[11] = tested on: Brugia malayi; assay: as §5; assay type: functional; set-up: concentration or dose not given beside the values; outline: as §6; remark: listed apart in the source
[12] = tested on: Onchocerca ochengi; assay: as §3; assay type: functional; set-up: concentration or dose not given beside the values; outline: as §4;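 further: at 12.5 µM on microfilariae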

IC50 [2] [µg/mL] | IC50 [4] [µg/mL] | IC50 [5] [µg/mL] | IC50 [7] | IC50 [10] [µM] | SMILES | IC50 [1] [µg/mL] | IC50 [3] [µg/mL] | % Inhibition [6] [%] | % Inhibition [8] [%] | % Inhibition [9] [%] | % Inhibition [11] [%] | % Inhibition [12] [%]
1.2 (≈ 2.44 µM) | 0.383 (≈ 0.781 µM) | 5.12 (≈ 10.4 µM) | 4.3 µM |  | CN(C)CCCN(C(=O)c1cc(-c2cccs2)nc2ccccc12)c1nc2c(F)cccc2s1 | 4.21 (≈ 8.58 µM) | 4.32 (≈ 8.81 µM) | 100 | 0 |  |  | 
> 15.3 | 4.9 (≈ 10.3 µM) | 5.81 (≈ 12.3 µM) |  | 6.05 | O=C(CCS(=O)(=O)c1ccccc1)N(CCCN1CCOCC1)c1nc2ccccc2s1 | 2.88 (≈ 6.09 µM) | 8.52 (≈ 18 µM) | 0 | 9.31 | 100 | 60 | 
3.71 (≈ 8 µM) | 0.45 (≈ 0.971 µM) | 4.5 (≈ 9.71 µM) |  | 5.19 | O=C(Nc1nc2c(s1)CSc1ccccc1-2)C1CCCN1S(=O)(=O)c1cccs1 (stereo not drawn) | 1.88 (≈ 4.06 µM) | 0.5 (≈ 1.08 µM) | 100 | 93 | 100 | 0 | 
> 14.9 | 2.24 (≈ 4.49 µM) | > 14.9 |  | 3.97 | CN(Cc1ccco1)S(=O)(=O)c1ccc(C(=O)Nc2nc3c(s2)CSc2ccccc2-3)cc1 | > 14.9 | 3.86 (≈ 7.76 µM) | 91.7 | 0 | 100 | 40 | 
> 13.5 | > 13.5 | 4.37 (≈ 9.71 µM) |  | 3.54 | O=C(CCCSc1ccc(F)cc1)N1CCN(c2nc3ccc(Cl)cc3s2)CC1 | > 13.5 | > 13.5 | 0 | 12.34 | 100 | 40 | 
> 14.5 | > 14.5 | > 14.5 | 8.8 µM |  | O=C(Nc1cc2ccccc2cc1NC(=O)c1ccc2c(c1)OCCO2)c1ccc2c(c1)OCCO2 | > 14.5 | > 14.5 | 100 | 13.3 |  |  | 
> 13.6 | > 13.6 | > 13.6 | 9.8 µM |  | CCOC(=O)c1c(NC(=O)C(C)Sc2nnc(NC(C)=O)s2)sc2c1CCCC2 (stereo not drawn) | > 13.6 | > 13.6 | 100 | 0 |  |  | 
> 8.86 | 4.38 (≈ 8.92 µM) | 4.66 (≈ 9.49 µM) | 7.4 µM |  | CN(CC1CCCO1)S(=O)(=O)c1ccc(C(=O)Nc2cccc(-c3nc4ccccc4o3)c2)cc1 (stereo not drawn) | > 8.86 | > 8.86 | 100 | 13.3 |  |  | 
> 9.7 | > 9.7 | > 9.7 | 8.2 µM |  | COC(=O)c1sc(-c2ccccc2)cc1NC(=O)CCS(=O)(=O)c1ccccc1 | > 9.7 | > 9.7 | 100 | 13.3 |  |  | 
7.35 (≈ 14.8 µM) | > 11 | > 11 | 9.9 µM |  | CCN(c1ccccc1)S(=O)(=O)c1ccc(C(=O)Nc2sc3c(c2C(=O)NC)CCCC3)cc1 | > 11 | 5.24 (≈ 10.5 µM) | 100 | 13.3 |  |  | 
> 11 | > 11 | > 11 | 5.7 µM |  | C=CCN(CC=C)S(=O)(=O)c1ccc(C(=O)Nc2nc3ccc(C(C)C)cc3s2)cc1 | > 11 | 4.48 (≈ 9.84 µM) | 100 | 0 |  |  | 
> 12.1 | > 12.1 | > 12.1 | 6.5 µM |  | CCc1ccc(NC(=O)c2oc3ccccc3c2NC(=O)Cc2cccs2)cc1 | > 12.1 | > 12.1 | 100 | 0 |  |  | 
> 14.7 | > 14.7 | 4.75 (≈ 9.71 µM) | 6.7 µM |  | Cc1ccc(NC(=O)c2oc3ccccc3c2NC(=O)CC(c2ccccc2)c2ccccc2)cc1C | > 14.7 | > 14.7 | 100 | 0 |  |  | 
> 9.91 | 3.13 (≈ 9.49 µM) | 3.21 (≈ 9.71 µM) | 5.2 µM |  | CCSc1nnc(NC(=O)CSc2nncc(=O)[nH]2)s1 | 1.95 (≈ 5.92 µM) | 3.09 (≈ 9.35 µM) | 100 | 0 |  |  | 
0.966 (≈ 2.83 µM) | 3.24 (≈ 9.49 µM) | > 10.2 | 5.2 µM |  | O=C(CSc1nncc(=O)[nH]1)Nc1ccc(Br)cc1 | 1.76 (≈ 5.15 µM) | 2.82 (≈ 8.26 µM) | 100 | 0 |  |  | 
3.64 (≈ 11.7 µM) | 2.91 (≈ 9.37 µM) | > 9.32 | 4.5 µM |  | Cc1ccc(NC(=O)CSc2nncc(=O)[nH]2)cc1Cl | 2.55 (≈ 8.2 µM) | 2.99 (≈ 9.61 µM) | 100 | 0 |  |  | 
> 10.9 | > 10.9 | > 10.9 | 6.3 µM |  | O=C(CSc1nncc(=O)[nH]1)Nc1cc(C(F)(F)F)ccc1Cl | > 10.9 | > 10.9 | 100 | 0 |  |  | 
10.4 (≈ 24.8 µM) | > 12.6 | 4.07 (≈ 9.71 µM) | 2.7 µM |  | Cc1nc(-c2ccccc2)sc1C(=O)Nc1cccc(-c2cn3c(n2)SCC3)c1 | 8.81 (≈ 21.1 µM) | 10.5 (≈ 25 µM) | 100 | 0 |  |  | 
> 9.43 | > 9.43 | > 9.43 | 2.21 µg/mL |  | CCOC(=O)c1oc2ccccc2c1NC(=O)c1cc(C)no1 | > 9.43 | > 9.43 | 100 |  | 20 |  | 0
> 11.3 | > 11.3 | > 11.3 | 3.16 µg/mL |  | C#CCn1/c(=N\C(=O)c2cc(C)no2)sc2cc(S(N)(=O)=O)ccc21 | > 11.3 | > 11.3 | 100 |  | 0 |  | 0
> 10.8 | > 10.8 | > 10.8 | 2.48 µg/mL |  | O=C(Cc1csc(NC(=O)C2CCC(=O)N2)n1)NCc1ccccn1 (stereo not drawn) | > 10.8 | > 10.8 | 100 |  | 20 |  | 0
1.44 (≈ 3.25 µM) | 0.428 (≈ 0.964 µM) | 0.467 (≈ 1.05 µM) | 4.3 µM |  | CN(C)CCCN(C(=O)/C=C/c1ccccc1Cl)c1nc2cc3c(cc2s1)OCO3 | 0.462 (≈ 1.04 µM) | 0.408 (≈ 0.919 µM) | 100 | 0 |  |  | 
1.13 (≈ 2.64 µM) | 0.456 (≈ 1.07 µM) | 4.51 (≈ 10.5 µM) | 5.7 µM |  | COc1cc(OC)cc(C(=O)N(CCCN(C)C)c2nc3c(C)c(C)ccc3s2)c1 | 2.84 (≈ 6.64 µM) | 4.66 (≈ 10.9 µM) | 100 | 0 |  |  | 
> 12.8 | > 12.8 | > 12.8 | 3.38 µg/mL |  | O=C(NCCOc1ccc2nnc(-c3ccccc3)n2n1)c1ccccc1C(F)(F)F | > 12.8 | > 12.8 | 100 |  | 33.33 |  | 0
> 13.3 | > 13.3 | 4.29 (≈ 9.71 µM) | 3.58 µg/mL |  | COc1ccc(Cl)cc1C(=O)NCCOc1ccc2nnc(-c3ccc(F)cc3)n2n1 | > 13.3 | > 13.3 | 100 |  | 33.33 |  | 0
6.4 (≈ 16.9 µM) | > 11.4 | > 11.4 | 3.15 µg/mL |  | O=C(CCC1CCCCC1)N1CCN(c2ccc(-c3cccnc3)nn2)CC1 | > 11.4 | 4.89 (≈ 12.9 µM) | 100 |  | 33.33 |  | 50
0.396 (≈ 1.09 µM) | 1.59 (≈ 4.37 µM) | > 10.9 | 2.36 µg/mL |  | O=C(c1ccccc1F)N1CCN(c2ccc(-c3ccccn3)nn2)CC1 | 2.77 (≈ 7.63 µM) | 0.375 (≈ 1.03 µM) | 100 |  | 33.33 |  | 100
> 12.1 | > 12.1 | > 12.1 | 2.79 µg/mL |  | O=S(=O)(c1ccccc1Cl)N1CCN(c2ccc(-c3ccco3)nn2)CC1 | > 12.1 | > 12.1 | 100 |  | 0 |  | 0
0.566 (≈ 1.85 µM) | 2.53 (≈ 8.27 µM) | > 9.19 | 5.8 µM |  | CCOc1ccc(NC(=O)CSc2nncc(O)n2)cc1 | 3.01 (≈ 9.83 µM) | 3.3 (≈ 10.8 µM) | 100 | 0 |  |  | 
